Assay results from ChEMBL document CHEMBL5058577, “EUbOPEN Chemogenomics Library 2 (Multiplex)” (2022).

Test system: HEK-293T
Assay: Multiplex assay against HEK293T
Assay type: toxicity, cell-based
Conditions: human
In short: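 Values for tubulin, mitochondrial-mass and membrane-permeability phenotypes are per cents of cells with healthy nuclei. These cells were identified by CellPathfinder machine-learning gating of live cells that had been stained at seeding with Hoechst33342, BioTracker Green Microtubule Cytoskeleton Dye, MitoTracker Red and Annexin V Alexa Fluor 680 and imaged on a CQ1 microscope at 37°C and 5% CO2 after compound addition. The gating first set Hoechst high-intensity objects apart from normal cells, then split normal cells into healthy, pyknosed or fragmented nuclei, and pyknosed cells into mitotic or apoptotic.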

[1] = 12 h, 1 µM, compound concentration 1 uM, replicate 1
[2] = 12 h, 1 µM, compound concentration 1 uM, replicate 2
[3] = 12 h, 10 µM, compound concentration 10 uM, replicate 1
[4] = 12 h, 10 µM, compound concentration 10 uM, replicate 2
[5] = 24 h, 1 µM, compound concentration 1 uM, replicate 1
[6] = 24 h, 1 µM, compound concentration 1 uM, replicate 2
[7] = 24 h, 10 µM, compound concentration 10 uM, replicate 1
[8] = 24 h, 10 µM, compound concentration 10 uM, replicate 2
[9] = 48 h, 1 µM, compound concentration 1 uM, replicate 1
[10] = 48 h, 1 µM, compound concentration 1 uM, replicate 2
[11] = 48 h, 10 µM, compound concentration 10 uM, replicate 1
[12] = 48 h, 10 µM, compound concentration 10 uM, replicate 2

`O=C(NCCN1CCC(n2c(=O)[nH]c3cc(Cl)ccc32)CC1)c1ccc(F)cc1` [HALOPEMIDE] was tested, and the “Population Apoptotic (%)” value [1] was 46%, the “Population Fragmented Nuclei (%)” value [1] was 5% and the “Population Healthy Nuclei (%)” value [1] was 81%. For the same compound, the “Population Hoechst High Intensity Objects (%)” value [1] was 7%, the “Population Membrane Permeable-Phenotype (%)” value [1] was 0% and the “Population Mitochondria Different-Phenotype (%)” value [1] was 54%. For the same compound, the “Population Mitotic Cells (%)” value [1] was 53%, the “Population Normal (%)” value [1] was 92% and the “Population Pyknosed Nuclei (%)” value [1] was 13%. The “Population Tubulin-Different-Phenotype (%)” value [1] was 42%, the “Total Cell Count” value [1] was 334 and the “Population Apoptotic (%)” value [2] was 43%. For the same compound, the “Population Healthy Nuclei (%)” value [2] was 79%, the “Population Hoechst High Intensity Objects (%)” value [2] was 10% and the “Population Mitochondria Different-Phenotype (%)” value [2] was 62%. For the same compound, the “Population Mitotic Cells (%)” value [2] was 56%, the “Population Normal (%)” value [2] was 89% and the “Population Pyknosed Nuclei (%)” value [2] was 15%. For the same compound, the “Population Tubulin-Different-Phenotype (%)” value [2] was 29%, the “Total Cell Count” value [2] was 373 and the “Population Apoptotic (%)” value [3] was 39%. For the same compound, the “Population Fragmented Nuclei (%)” value [3] was 5%, the “Population Healthy Nuclei (%)” value [3] was 74% and the “Population Hoechst High Intensity Objects (%)” value [3] was 14%. For the same compound, the “Population Membrane Permeable-Phenotype (%)” value [3] was 0%, the “Population Mitochondria Different-Phenotype (%)” value [3] was 76% and the “Population Mitotic Cells (%)” value [3] was 60%. For the same compound, the “Population Normal (%)” value [3] was 85%, the “Population Pyknosed Nuclei (%)” value [3] was 20% and the “Population Tubulin-Different-Phenotype (%)” value [3] was 68%. For the same compound, the “Total Cell Count” value [3] was 460, the “Population Apoptotic (%)” value [4] was 65% and the “Population Fragmented Nuclei (%)” value [4] was 6%. For the same compound, the “Population Healthy Nuclei (%)” value [4] was 72%, the “Population Hoechst High Intensity Objects (%)” value [4] was 13% and the “Population Membrane Permeable-Phenotype (%)” value [4] was 1%. For the same compound, the “Population Mitochondria Different-Phenotype (%)” value [4] was 84%, the “Population Mitotic Cells (%)” value [4] was 34% and the “Population Normal (%)” value [4] was 86%. For the same compound, the “Population Pyknosed Nuclei (%)” value [4] was 21%, the “Population Tubulin-Different-Phenotype (%)” value [4] was 59% and the “Total Cell Count” value [4] was 319. For the same compound, the “Population Apoptotic (%)” value [5] was 40%, the “Population Fragmented Nuclei (%)” value [5] was 7% and the “Population Healthy Nuclei (%)” value [5] was 79%. For the same compound, the “Population Hoechst High Intensity Objects (%)” value [5] was 3%, the “Population Membrane Permeable-Phenotype (%)” value [5] was 1% and the “Population Mitochondria Different-Phenotype (%)” value [5] was 35%. For the same compound, the “Population Mitotic Cells (%)” value [5] was 59%, the “Population Normal (%)” value [5] was 96% and the “Population Pyknosed Nuclei (%)” value [5] was 12%. The “Population Tubulin-Different-Phenotype (%)” value [5] was 24%, the “Total Cell Count” value [5] was 471 and the “Population Fragmented Nuclei (%)” value [6] was 9%. The “Population Hoechst High Intensity Objects (%)” value [6] was 6%, the “Population Membrane Permeable-Phenotype (%)” value [6] was 0% and the “Population Mitochondria Different-Phenotype (%)” value [6] was 37%. The “Population Normal (%)” value [6] was 93%, the “Population Pyknosed Nuclei (%)” value [6] was 11% and the “Population Tubulin-Different-Phenotype (%)” value [6] was 21%. The “Total Cell Count” value [6] was 508, the “Population Apoptotic (%)” value [7] was 27% and the “Population Fragmented Nuclei (%)” value [7] was 8%. The “Population Healthy Nuclei (%)” value [7] was 72%, the “Population Hoechst High Intensity Objects (%)” value [7] was 8% and the “Population Membrane Permeable-Phenotype (%)” value [7] was 1%. The “Population Mitochondria Different-Phenotype (%)” value [7] was 63%, the “Population Mitotic Cells (%)” value [7] was 72% and the “Population Normal (%)” value [7] was 91%. For the same compound, the “Population Pyknosed Nuclei (%)” value [7] was 19%, the “Population Tubulin-Different-Phenotype (%)” value [7] was 64% and the “Total Cell Count” value [7] was 580. The “Population Apoptotic (%)” value [8] was 64%, the “Population Fragmented Nuclei (%)” value [8] was 9% and the “Population Healthy Nuclei (%)” value [8] was 70%. For the same compound, the “Population Membrane Permeable-Phenotype (%)” value [8] was 0%, the “Population Mitochondria Different-Phenotype (%)” value [8] was 78% and the “Population Mitotic Cells (%)” value [8] was 35%. For the same compound, the “Population Pyknosed Nuclei (%)” value [8] was 20%, the “Population Tubulin-Different-Phenotype (%)” value [8] was 62% and the “Total Cell Count” value [8] was 361. For the same compound, the “Population Apoptotic (%)” value [9] was 30%, the “Population Fragmented Nuclei (%)” value [9] was 13% and the “Population Healthy Nuclei (%)” value [9] was 79%. The “Population Hoechst High Intensity Objects (%)” value [9] was 1%, the “Population Membrane Permeable-Phenotype (%)” value [9] was 1% and the “Population Mitochondria Different-Phenotype (%)” value [9] was 21%. For the same compound, the “Population Mitotic Cells (%)” value [9] was 69%, the “Population Normal (%)” value [9] was 98% and the “Population Pyknosed Nuclei (%)” value [9] was 6%. The “Population Tubulin-Different-Phenotype (%)” value [9] was 16%, the “Total Cell Count” value [9] was 841 and the “Population Apoptotic (%)” value [10] was 28%. For the same compound, the “Population Hoechst High Intensity Objects (%)” value [10] was 3%, the “Population Membrane Permeable-Phenotype (%)” value [10] was 0% and the “Population Mitotic Cells (%)” value [10] was 71%. For the same compound, the “Population Normal (%)” value [10] was 96%, the “Population Pyknosed Nuclei (%)” value [10] was 7% and the “Population Tubulin-Different-Phenotype (%)” value [10] was 10%. For the same compound, the “Total Cell Count” value [10] was 675, the “Population Apoptotic (%)” value [11] was 37% and the “Population Fragmented Nuclei (%)” value [11] was 14%. For the same compound, the “Population Healthy Nuclei (%)” value [11] was 72%, the “Population Hoechst High Intensity Objects (%)” value [11] was 8% and the “Population Membrane Permeable-Phenotype (%)” value [11] was 1%. The “Population Mitochondria Different-Phenotype (%)” value [11] was 57%, the “Population Mitotic Cells (%)” value [11] was 62% and the “Population Normal (%)” value [11] was 91%. The “Population Pyknosed Nuclei (%)” value [11] was 12%, the “Population Tubulin-Different-Phenotype (%)” value [11] was 55% and the “Total Cell Count” value [11] was 706. The “Population Apoptotic (%)” value [12] was 60%, the “Population Healthy Nuclei (%)” value [12] was 74% and the “Population Hoechst High Intensity Objects (%)” value [12] was 6%. The “Population Mitochondria Different-Phenotype (%)” value [12] was 64%, the “Population Mitotic Cells (%)” value [12] was 40% and the “Population Normal (%)” value [12] was 93%. The “Population Pyknosed Nuclei (%)” value [12] was 11% and the “Total Cell Count” value [12] was 531.
